Bioassay records deposited in PubChem by several laboratories.
Arrestin-AP2 inh – human beta-arrestin and AP2 interaction inhibition; FITC-arrestin peptide / GST-AP2 beads, flow cytometry; AP2 beta2 appendage carries R879A mutation; inhibition, % at 10 µM; actives 0.31% (n = 340,000); AID 504490;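 active means inhibition above a set limit, near 3 SD of compounds lacking own fluorescence, cut at about 54% in these data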;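 further: plate controls were DMSO wells for no effect and 5 µM unlabelled arrestin peptide for full effect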
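Material – AP2 appendage R879A on GSH beads · Buffer or medium – PBS with 0.05% Tween 20 and 0.1% BSA · Probe or stimulus – fluorescein-tagged arrestin peptide at 50 nM final · Incubation – compound with beads 12 min RT, then probe 1 h RT · Detection – high-throughput flow cytometry of beads, ex 488, em 535 nm · Evaluation – percent response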
PolyA inh – inhibitors of polyadenylation in S. cerevisiae; AID 1875; actives 0.02% (n = 300,000); S. cerevisiae SKY197-pL101 polyadenylation reporter, beta-gal luminescence; efflux-impaired pdr1/pdr3 knockout yeast; score 100 = 6 SD above DMSO; activity score, % at 12 µM;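 active means lowest replicate activity score at least 50, where 100 means six control SD above control mean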;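 further: yeast exposed to compound for 9 h at 30 °C; higher score means more reporter readthrough which indicates perturbed polyadenylation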
A3A deaminase – human APOBEC3A DNA deaminase inhibition; AID 493011; inhibition, % at 20 µM; actives 0.41% (n = 330,000); recombinant A3A, FAM/TAMRA ssDNA deamination fluorescence; P31941;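 active means at least 40% inhibition at 20 µM here, with at most 30% in a related deaminase screen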;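 further: plate controls were A3A with DMSO for no effect and wells lacking A3A enzyme for full effect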
APOBEC3G inh – blocks human APOBEC3G single-stranded DNA deamination. Q9HC16. recombinant A3G, ssDNA deamination FAM/TAMRA fluorescence. inhibition, % at 20 µM. actives 0.28% (n = 330,000). AID 493012;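 active means inhibition of at least 40% at 20 µM, with no more than 30% in the related APOBEC3A deaminase screen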;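 further: plate controls were DMSO wells with A3G for no effect and wells lacking A3G enzyme for full effect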
UCH37 inh – human UCH37 deubiquitinating enzyme inhibition; inhibition, % (test concentration not listed); purified proteasome/UCH37, Ub-AMC cleavage fluorescence; actives 0.33% (n = 330,000);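 active means mean inhibition over replicate wells above about 20%, limit read from the data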;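 further: 0% = compound-free wells with enzyme and 100% = wells lacking proteasome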
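assay system = human UCH37 enzyme supplied as purified proteasome complex | amount = proteasome at 0.15 nM in the dispensed enzyme solution | schedule = 30 min compound-proteasome preincubation then 25 min substrate reaction, room temperature | measured by = fluorescence, ex 355 nm, em 460 nm | benchmarks = no-proteasome wells (full inhibition) and compound-free wells (no inhibition)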
AHR activator – activators of human aryl hydrocarbon receptor; AHR-responsive luciferase reporter cells, luminescence; activation, % at 5 µM; P35869; actives 2.5% (n = 320,000); in the data active means activation above about 47%;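 further: 0% = vehicle wells and 100% = reference agonist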
Target sequence (P35869 whole entry, looked up): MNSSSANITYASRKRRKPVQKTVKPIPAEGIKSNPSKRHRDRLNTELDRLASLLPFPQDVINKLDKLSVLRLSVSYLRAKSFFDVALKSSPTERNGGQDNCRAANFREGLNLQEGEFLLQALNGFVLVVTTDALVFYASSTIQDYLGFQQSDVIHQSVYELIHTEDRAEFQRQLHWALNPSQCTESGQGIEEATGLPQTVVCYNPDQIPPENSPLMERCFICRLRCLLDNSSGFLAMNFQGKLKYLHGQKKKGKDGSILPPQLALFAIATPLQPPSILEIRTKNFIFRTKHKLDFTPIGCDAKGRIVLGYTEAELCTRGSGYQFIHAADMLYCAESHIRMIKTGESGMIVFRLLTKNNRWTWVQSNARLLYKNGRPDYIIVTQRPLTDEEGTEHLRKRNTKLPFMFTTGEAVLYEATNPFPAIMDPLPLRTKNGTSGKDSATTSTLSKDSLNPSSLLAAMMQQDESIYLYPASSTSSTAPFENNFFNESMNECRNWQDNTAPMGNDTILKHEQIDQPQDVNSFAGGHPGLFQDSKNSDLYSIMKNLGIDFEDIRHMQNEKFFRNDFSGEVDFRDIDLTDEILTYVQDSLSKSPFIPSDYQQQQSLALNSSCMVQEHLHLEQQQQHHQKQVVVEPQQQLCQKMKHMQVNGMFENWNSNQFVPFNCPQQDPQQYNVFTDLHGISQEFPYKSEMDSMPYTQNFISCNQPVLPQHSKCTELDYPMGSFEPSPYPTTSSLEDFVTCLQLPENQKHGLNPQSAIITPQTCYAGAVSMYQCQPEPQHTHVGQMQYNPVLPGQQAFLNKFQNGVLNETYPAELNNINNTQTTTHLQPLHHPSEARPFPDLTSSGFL
Arr AP2 CP1 – inhibitors of human beta-arrestin and AP2 interaction. inhibition, % at 10 µM. GST-AP2 beads, FITC arrestin peptide binding, flow cytometry; GST-fused beta2-adaptin appendage, R879A mutant. shares compounds with Arrestin-AP2 inh. actives 2% (n = 1,300);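 active means inhibition above a set limit, roughly 3 SD of non-fluorescent compound noise, cut at about 38% in these data; inactive means inhibition at or below that limit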;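 further: loss of bead fluorescence from 50 nM FITC arrestin peptide bound to appendage; 0% = negative control wells and 100% = excess unlabelled arrestin peptide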
GST GSH counter – GST-GSH bead binding interference, counter-screen. shares compounds with Arrestin-AP2 inh. GST-fluorescein binding to GSH beads, fluorescence. inhibition, % at 10 µM. actives 2% (n = 1,300);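 active means inhibition above 50%, about 3 SD of the inhibition seen with non-fluorescent compounds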;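 further: fluorescein maleimide labelled GST captured on 4 micron glutathione beads; higher means more loss of bead fluorescence from quenching or blocked binding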
* marks the source's active call; other numbers are inactive results; . = no result shown. This is a sample that favours compounds with a hit; in the whole collection about 3.4% have one here.

SMILES | Arrestin-AP2 inh | PolyA inh | A3A deaminase | APOBEC3G inh | UCH37 inh | AHR activator | Arr AP2 CP1 | GST GSH counter
Cc1cccc2c1c1ccc3c(c1n2C)C(=O)C=CC3=O | 67* | . | . | . | . | . | 49* | 0
COc1ccc(OC)c(C=NNC(=O)CNC(=O)c2ccc(S(=O)(=O)N3CCCC3)cc2)c1 | . | . | . | . | -71 | . | . | .
Cc1cc(C)n(CC(=O)O)c(=O)c1[N+](=O)[O-] | 66* | . | 1 | -4 | . | 0 | -11 | -2
Cc1noc(C)c1S(=O)(=O)Nc1ccc2c(c1)C(=O)N([C@H](C)CO)C[C@H](C)[C@@H](CN(C)Cc1ccc(C(=O)O)cc1)O2 | 60* | . | 2 | -1 | 1 | 1 | 7 | 10
COc1ccc(NC(=O)c2cc3ccc(O)cc3oc2=NO)cc1 | . | . | . | . | 5 | . | . | .
COc1ccc(NS(=O)(=O)c2cccc(C(=O)NCC3(N4CCCCC4)CCCCC3)c2)cc1 | -19 | 4 | -4 | -8 | 1 | 2 | 12 | 6
Cn1c(=O)n(C)c2cc(N3CCCCC3)c(NC(=O)c3cccc(Cl)c3)cc21 | 7 | -1 | 3 | 11 | 4 | 6 | -6 | -4
O=C1Nc2ccccc2SC1c1ccccc1 (stereo unspecified) | 1 | -11 | . | . | 1 | . | . | .
CCN(CC(=O)Nc1c(F)cccc1F)C(=O)/C=C/c1ccc2ccccc2n1 | 60* | 9 | 95 | 77 | . | 15 | 22 | 5
S=c1[nH]nc(-c2cccs2)n1N=Cc1c(Cl)cccc1Cl | . | . | . | . | 6 | . | . | .
CCN1/C(=C/c2ccc3cc(C)ccc3[n+]2C)Sc2ccc3sccc3c21 | 78* | . | . | . | 7 | . | 68* | 43
CN1/C(=C/C(=O)c2ccc(Cl)cc2)Sc2cc3c(cc21)OCO3 | 103* | 5 | 3 | 3 | -3 | 16 | -1 | -5
CCOCC(=O)Nc1ccc2c(c1)N(S(=O)(=O)c1cccs1)CCC2 | 56* | 11 | -2 | -4 | 2 | -1 | -2 | -9
CCOC(=O)n1c(O)c(N=NC(N)=S)c2cc(C)ccc21 | 54* | 9 | 5 | -2 | 2 | 3 | -10 | 2
Clc1ccc(C=NNc2nnc(Cl)c3ccccc23)cc1 | . | . | . | . | 2 | . | . | .
COc1ccc(CC(=O)NCC(=O)NN=Cc2c[nH]c3ccccc23)cc1 | . | . | . | . | 1 | . | . | .
COc1cc(C(=O)NN=Cc2ccc(OC)c(CN3CCN(c4ccc(F)cc4)CC3)c2)ccc1O | . | . | . | . | 6 | . | . | .
Cc1[nH]c2ccccc2c1/C=N/NC(=O)CNC(=O)c1cccs1 | 2 | 34 | 0 | -4 | . | 9 | . | .
CCn1c2ccccc2c2cc(NC(=O)c3cccc(OC)c3)ccc21 | 3 | 15 | 4 | 3 | 1 | 42 | . | .
COc1ccc(NS(=O)(=O)c2cccc(C(=O)NCC3(N4CCOCC4)CCCCC3)c2)cc1 | -9 | 7 | -2 | -3 | 1 | 8 | 9 | -6
COc1cccc(NC(=O)CC(=O)c2ccccc2)c1 | 63* | -1 | 0 | -3 | 2 | 7 | -1 | -8
CCOC(=O)C(=NNc1ccccc1OC)N1CCCc2ccccc21 | . | . | . | . | 5 | . | . | .
Cc1oc(-c2ccc(Cl)cc2)nc1CS(=O)CC(=O)NCc1ccc2c(c1)OCO2 (stereo unspecified) | 7 | -1 | 2 | -7 | 1 | 6 | . | .
CC(=O)c1ccc(NC(=O)C2C3C=CC(C3=C(c3ccccc3)c3ccccc3)C2C(=O)O)cc1 (stereo unspecified) | 56* | -9 | 5 | -2 | 5 | 3 | -3 | -5
CC(=O)c1cc2c(cc1NC(=O)c1ccc(Cl)cc1)OCCO2 | 27 | -20 | 0 | 0 | -174 | 17 | . | .
SMILES | Arrestin-AP2 inh | PolyA inh | A3A deaminase | APOBEC3G inh | UCH37 inh | AHR activator | Arr AP2 CP1 | GST GSH counter
O=C1CCC(=O)N1c1ccc(-c2nc3sc4c(c3c(=O)o2)CCC4)cc1 | 1 | -5 | 2 | -5 | -32 | -3 | . | .
Cn1c(N)c(C(=O)COC(=O)c2ccc(F)cc2Cl)c(=O)n(C)c1=O | -12 | . | -2 | -7 | 2 | 1 | 11 | 7
CC(C)c1ccc(C(=O)OCC(=O)c2c(N)n(C)c(=O)n(C)c2=O)cc1 | 20 | . | -1 | -3 | 1 | -1 | 18 | 3
CCOc1ccc(NC(=O)CC2C(=O)N(c3ccc(OC)cc3)C(=O)N2CCc2ccc(OC)c(OC)c2)cc1 (stereo unspecified) | 56* | -10 | -4 | -7 | -1 | 1 | 0 | -1
COc1cccc(NC(=O)CC(C)=O)c1 | 57* | 8 | -3 | -9 | 3 | 3 | -5 | -10
O=C(CN1CCOCC1)Nc1ccc(Cl)cn1 | 54* | -9 | -3 | -6 | 1 | 0 | 10 | 8
CCn1c(=O)n(CC)c2cc(N3CCCC3)c(NC(=O)c3cccc(OC)c3)cc21 | 4 | -6 | -8 | -9 | 0 | 6 | 2 | 5
O=C(O)/C=C\C(=O)Nc1ccc(OC(F)F)cc1 | 54* | -2 | -4 | -9 | 2 | 0 | -12 | -1
CCOc1cc(CNc2ccc(N3CCCC3)cc2)cc(Cl)c1OC | 55* | -27 | -2 | 8 | 2 | 16 | 2 | 13
CCCN1C2=NCCN2c2ccccc21 | 4 | 6 | -2 | -8 | 4 | 2 | . | .
CC(Cc1ccccn1)NC(=O)c1ccc(OC2CCN(Cc3ccccn3)CC2)cc1 (stereo unspecified) | 62* | 15 | -5 | -6 | -3 | 2 | 11 | 1
Cc1cc(C(=O)Nn2c(C)nc3ccccc3c2=O)ccc1[N+](=O)[O-] | -13 | 11 | -1 | -6 | 2 | -2 | . | .
COC(=O)CSc1nc(SCc2ccc(C)cc2)nc2c1CCCC2 | 99* | 7 | 1 | -4 | 4 | -1 | -7 | 6
Cc1ccc(NC(=O)c2ccc(CSc3nnc(-c4ccncc4)n3C)cc2)cc1 | 85* | 25 | 0 | -1 | 2 | 2 | 3 | 8
Fc1ccc(C=NNc2nc(-c3cccnc3)nc3ccccc23)cc1 | . | . | . | . | 0 | . | . | .
COc1cc([N+](=O)[O-])cc(C=NN(CCC#N)C(C)=O)c1O | . | . | . | . | 13 | . | . | .
Cc1ccc(OCCC(=O)Nc2ccc3c(c2)OCO3)cc1 | 7 | . | 2 | -10 | 0 | 1 | 1 | -6
COc1cccc(-c2nnc(SC(C(=O)c3c[nH]c4ccccc34)c3ccccc3)n2C)c1 (stereo unspecified) | 98* | -5 | -6 | -9 | 29* | 7 | 11 | 6
O=[N+]([O-])c1cc(-c2ccc(C=Nn3cnnc3)o2)cc([N+](=O)[O-])c1 | . | . | . | . | 16 | . | . | .
Cc1cccc(C=NNC(=O)Cn2nnnc2N)n1 | . | . | . | . | 0 | . | . | .
Cc1cccc(NS(=O)(=O)c2cccc(C(=O)NCC3(N4CCCCC4)CCCCC3)c2)c1 | -10 | 12 | -3 | -9 | 4 | 2 | -5 | -3
